Assay results as given in ChEMBL document CHEMBL3994597, “Resin Glycosides from Ipomoea alba Seeds as Potential Chemosensitizers in Breast Carcinoma Cells” (J Nat Prod, 2016).
pIC50: −log10 of the molar value.

Experiments:
MCF7 [1] = test: Cytotoxicity against vinblastine-sensitive human MCF7 cells assessed as growth inhibition after 72 hrs by SRB assay; format: functional, cell-based; conditions: MCF7, 72 h
How it was run: (§1)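 Cells in log phase, grown in RPMI 1640 with 10% FBS at 37 °C, 5% CO2, humidified, were exposed in triplicate to test samples at 0.2−25 μg/mL for 72 h. Growth was read by sulforhodamine B staining. IC50 is the concentration giving 50% growth inhibition relative to untreated control, taken from a semilog plot of concentration (μg/mL) against % inhibition. Vinblastine served as positive control.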

MCF7 [2] = test: Cytotoxicity against multidrug resistant human MCF7 cells cultured in vinblastine free medium assessed as growth inhibition after 72 hrs by SRB assay; format: functional, cell-based; conditions: MCF7, 72 h; how it was run: as §1
MCF7 [3] = test: Cytotoxicity against multidrug resistant human MCF7 cells cultured in vinblastine containing medium assessed as growth inhibition after 72 hrs by SRB assay; format: functional, cell-based; conditions: MCF7, 72 h; how it was run: as §1
MCF7 [4] = test: Potentiation of vinblastine-induced cytotoxicity against vinblastine-sensitive human MCF7 cells assessed as fold reduction in vinblastine IC50 at 5 ug/ml after 72 hrs by SRB assay relative to vinblastine alone; format: functional
How it was run: (§2)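 Modulation assay in sensitive MCF-7 or resistant MCF-7/Vin cells. Cells received vinblastine at 0.00064−10 μg/mL, alone or with glycolipid at 25 or 5 μg/mL, for 72 h. Read-out was SRB, and vinblastine IC50 was derived as in the cytotoxicity assay. Reversal fold = IC50 of vinblastine alone / IC50 with glycolipid. Reserpine at 5 μg/mL served as positive control. Values are mean ± SD of three independent experiments.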

Homo sapiens [5] = species on record: Homo sapiens; test: (§3) Inhibition of multidrug resistance efflux pump in multidrug resistant human MCF7 cells cultured in vinblastine containing medium assessed as potentiation of vinblastine-induced cytotoxicity by measuring fold reduction in vinblastine IC50 at 5 ug/ml after 72 hrs by SRB assay relative to vinblastine alone
How it was run: (§4)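 MCF-7/Vin+ resistant cells were kept in medium containing 0.192 μg/mL vinblastine to hold resistance.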

Homo sapiens [6] = species on record: Homo sapiens; test: Inhibition of multidrug resistance efflux pump in multidrug resistant human MCF7 cells cultured in vinblastine free medium assessed as potentiation of vinblastine-induced cytotoxicity by measuring fold reduction in vinblastine IC50 at 5 ug/ml after 72 hrs by SRB assay relative to vinblastine alone
How it was run: (§5)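 MCF-7/Vin− cells were a stock of the resistant line maintained in vinblastine-free medium.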

HCT-15 = test: Cytotoxicity against human HCT15 cells assessed as growth inhibition after 72 hrs by SRB assay; format: functional, cell-based; conditions: HCT-15, 72 h; how it was run: as §1
Homo sapiens [7] = species on record: Homo sapiens; test: Inhibition of multidrug resistance efflux pump in multidrug resistant human MCF7 cells cultured in vinblastine free medium assessed as potentiation of vinblastine-induced cytotoxicity by measuring fold reduction in vinblastine IC50 at 25 ug/ml after 72 hrs by SRB assay relative to vinblastine alone; how it was run: as §5
HCT-116 = test: Cytotoxicity against human HCT116 cells assessed as growth inhibition after 72 hrs by SRB assay; format: functional, cell-based; conditions: HCT-116, 72 h; how it was run: as §1
HeLa = test: Cytotoxicity against human HeLa cells assessed as growth inhibition after 72 hrs by SRB assay; format: functional, cell-based; how it was run: as §1
MCF7 [8] = test: Potentiation of vinblastine-induced cytotoxicity against vinblastine-sensitive human MCF7 cells assessed as fold reduction in vinblastine IC50 at 25 ug/ml after 72 hrs by SRB assay relative to vinblastine alone; format: functional; how it was run: as §2
MDA-MB-231 = test: Cytotoxicity against human MDA-MB-231 cells assessed as growth inhibition after 72 hrs by SRB assay; format: functional, cell-based; conditions: MDA-MB-231, 72 h; how it was run: as §1
Homo sapiens [9] = species on record: Homo sapiens; test: as §3, with “at 25” for “at 5”; how it was run: as §4

CC[C@@]1(O)C(=O)OCc2c1cc1n(c2=O)Cc2cc3ccccc3nc2-1 [CAMPTOTHECIN]
pIC50 (MCF7 [1]): > 8.74 | pIC50 (MCF7 [2]): > 8.74 | pIC50 (MCF7 [3]): > 8.74

COC(=O)[C@H]1[C@H]2C[C@@H]3c4[nH]c5cc(OC)ccc5c4CCN3C[C@H]2C[C@@H](OC(=O)c2cc(OC)c(OC)c(OC)c2)[C@@H]1OC [RESERPINE]
fold change (FC) (MCF7 [4]): 11 | fold change (FC) (Homo sapiens [5]): 3 | fold change (FC) (Homo sapiens [6]): 20

C/C=C(\C)C(=O)O[C@H]1[C@@H]2O[C@H]3[C@H](O[C@@H](CCC)CCCCCCCCCC(=O)O[C@@H]4[C@@H](O)[C@H](C)O[C@@H](O[C@H]5[C@H](O)[C@@H](C)O[C@@H](O[C@H]([C@H]1O)[C@H](C)O2)[C@@H]5O[C@@H]1O[C@@H](C)[C@H](O)[C@@H](O)[C@H]1OC(=O)[C@H](C)[C@@H](C)O)[C@@H]4O)O[C@H](C)[C@@H](O)[C@@H]3O
pIC50 (HCT-15): < 4.70 | pIC50 (MCF7 [1]): < 4.70 | fold change (FC) (Homo sapiens [7]): 283 | pIC50 (MCF7 [2]): < 4.70 | pIC50 (HCT-116): < 4.70 | pIC50 (HeLa): < 4.70 | fold change (FC) (MCF7 [8]): 37 | pIC50 (MDA-MB-231): < 4.70 | fold change (FC) (Homo sapiens [9]): 3 | pIC50 (MCF7 [3]): < 4.70

COc1cc2c(c(OC)c1OC)-c1ccc(OC)c(=O)cc1[C@@H](NC(C)=O)CC2 [COLCHICINE]
pIC50 (MCF7 [1]): 7.30 | pIC50 (MCF7 [2]): 5.55 | pIC50 (MCF7 [3]): 5.55

C/C=C(\C)C(=O)O[C@@H]1[C@H](O)[C@@H](O)[C@H](O[C@@H]2[C@@H](O)[C@@H](OC(=O)/C(C)=C/C)[C@H](O[C@H]3[C@@H]4O[C@H]5[C@H](O[C@@H](CCC)CCCCCCCCCC(=O)O[C@H]3[C@H](O)[C@@H](CO)O4)O[C@H](C)[C@@H](O)[C@@H]5O)O[C@H]2C)O[C@@H]1C
pIC50 (HCT-15): 4.84 | pIC50 (MCF7 [1]): 4.82 | fold change (FC) (Homo sapiens [7]): 5 | pIC50 (MCF7 [2]): < 4.70 | pIC50 (HCT-116): 4.82 | pIC50 (HeLa): 4.76 | fold change (FC) (MCF7 [8]): >87 | pIC50 (MDA-MB-231): < 4.70 | fold change (FC) (Homo sapiens [9]): > 2520 | pIC50 (MCF7 [3]): < 4.70

CCC[C@H]1CCCCCCCCCC(=O)O[C@H]2[C@H](OC[C@H]3O[C@@H](O[C@H]4[C@H](O1)O[C@H](C)[C@@H](O)[C@@H]4O)[C@H](O[C@@H]1O[C@@H](C)[C@H](OC(C)=O)[C@@H](O)[C@H]1O)[C@@H](O)[C@@H]3O)O[C@H](C)[C@@H](O)[C@@H]2OC(=O)[C@H](C)[C@@H](C)O
pIC50 (HCT-15): < 4.70 | pIC50 (MCF7 [1]): < 4.70 | fold change (FC) (Homo sapiens [7]): 1 | pIC50 (MCF7 [2]): < 4.70 | pIC50 (HCT-116): < 4.70 | pIC50 (HeLa): < 4.70 | fold change (FC) (MCF7 [8]): 4 | pIC50 (MDA-MB-231): < 4.70 | fold change (FC) (Homo sapiens [9]): 2 | pIC50 (MCF7 [3]): < 4.70

C/C=C(\C)C(=O)O[C@@H]1[C@H](O)[C@@H](O)[C@H](O[C@@H]2[C@@H](O)[C@@H](OC(=O)/C(C)=C/C)[C@H](O[C@H]3[C@@H]4O[C@H]5[C@H](O[C@@H](CCCCC)CCCCCCCCCC(=O)O[C@H]3[C@H](O)[C@@H](CO)O4)O[C@H](C)[C@@H](O)[C@@H]5O)O[C@H]2C)O[C@@H]1C
pIC50 (HCT-15): 5.01 | pIC50 (MCF7 [1]): 5.10 | fold change (FC) (Homo sapiens [7]): > 1980 | pIC50 (MCF7 [2]): 4.79 | pIC50 (HCT-116): 4.80 | pIC50 (HeLa): 5.02 | fold change (FC) (MCF7 [8]): >87 | pIC50 (MDA-MB-231): 4.94 | fold change (FC) (Homo sapiens [9]): > 2520 | pIC50 (MCF7 [3]): 4.77

COc1cc([C@@H]2c3cc4c(cc3[C@H](O)[C@H]3COC(=O)[C@H]23)OCO4)cc(OC)c1OC [PODOFILOX]
pIC50 (MCF7 [1]): 7.70 | pIC50 (MCF7 [2]): 6.70 | pIC50 (MCF7 [3]): 6.52

C/C=C(\C)C(=O)O[C@H]1[C@H](O[C@H]2[C@@H]3O[C@H]4[C@H](O[C@@H](CCC)CCCCCCCCCC(=O)O[C@H]5[C@H](O[C@H]6[C@H](OC[C@@H](O3)[C@@H](O)[C@@H]2O)O[C@H](C)[C@@H](O)[C@@H]6O)O[C@@H](C)[C@H](O)[C@H]5O)O[C@H](C)[C@@H](O)[C@@H]4O)O[C@@H](C)[C@H](O)[C@H]1O
pIC50 (HCT-15): < 4.70 | pIC50 (MCF7 [1]): < 4.70 | fold change (FC) (Homo sapiens [7]): 1700 | pIC50 (MCF7 [2]): < 4.70 | pIC50 (HCT-116): < 4.70 | pIC50 (HeLa): < 4.70 | fold change (FC) (MCF7 [8]): 4 | pIC50 (MDA-MB-231): < 4.70 | fold change (FC) (Homo sapiens [9]): 3 | pIC50 (MCF7 [3]): < 4.70

CCC[C@H]1CCCCCCCCCC(=O)O[C@H]2[C@H](O[C@H]3[C@H](O)[C@@H](C)O[C@@H](O[C@H]4[C@H](O1)O[C@H](C)[C@@H](O)[C@@H]4O)[C@@H]3O[C@@H]1O[C@@H](C)[C@H](OC(C)=O)[C@@H](O)[C@H]1O)O[C@H](C)[C@@H](O)[C@@H]2OC(=O)[C@H](C)[C@@H](C)O
pIC50 (HCT-15): < 4.70 | pIC50 (MCF7 [1]): < 4.70 | fold change (FC) (Homo sapiens [7]): 322 | pIC50 (MCF7 [2]): < 4.70 | pIC50 (HCT-116): < 4.70 | pIC50 (HeLa): < 4.70 | fold change (FC) (MCF7 [8]): 34 | pIC50 (MDA-MB-231): < 4.70 | fold change (FC) (Homo sapiens [9]): 201 | pIC50 (MCF7 [3]): < 4.70

Cc1c2ccncc2c(C)c2c1[nH]c1ccccc12 [ELLIPTECINE]
pIC50 (MCF7 [2]): 5.80 | pIC50 (MCF7 [3]): 5.70

CC[C@]1(O)C[C@@H]2CN(CCc3c([nH]c4ccccc34)[C@@](C(=O)OC)(c3cc4c(cc3OC)N(C)[C@H]3[C@@](O)(C(=O)OC)[C@H](OC(C)=O)[C@]5(CC)C=CCN6CC[C@]43[C@@H]65)C2)C1 [VINBLASTINE]
pIC50 (HCT-15): 7.22 | pIC50 (MCF7 [1]): 7.22 | pIC50 (MCF7 [2]): 5.96 | pIC50 (HCT-116): 7.30 | pIC50 (HeLa): 8.70 | pIC50 (MDA-MB-231): 8.00 | pIC50 (MCF7 [3]): 5.89
